Measured values reported in ChEMBL document CHEMBL2331243, “Discovery and mechanism study of SIRT1 activators that promote the deacetylation of fluorophore-labeled substrate” (J Med Chem, 2013).
Where a chain is given by its changes, count along the chain named. Active and inactive are the calls of the source. No cut-off for these calls is given here.

Experiments:
[1] = biological target: T1, NAD-dependent protein deacetylase sirtuin-1 (Homo sapiens) (UniProt Q96EB6); assay: Activation of N-terminal His6-tagged SIRT1 (156 to 664 amino acid residues) (unknown origin) expressed in Escherichia coli BL21(DE3) using ac-RHKKac-AMC as substrate at 50 uM after 45 mins by fluorimetric analysis relative to control
T1 sequence (whole entry): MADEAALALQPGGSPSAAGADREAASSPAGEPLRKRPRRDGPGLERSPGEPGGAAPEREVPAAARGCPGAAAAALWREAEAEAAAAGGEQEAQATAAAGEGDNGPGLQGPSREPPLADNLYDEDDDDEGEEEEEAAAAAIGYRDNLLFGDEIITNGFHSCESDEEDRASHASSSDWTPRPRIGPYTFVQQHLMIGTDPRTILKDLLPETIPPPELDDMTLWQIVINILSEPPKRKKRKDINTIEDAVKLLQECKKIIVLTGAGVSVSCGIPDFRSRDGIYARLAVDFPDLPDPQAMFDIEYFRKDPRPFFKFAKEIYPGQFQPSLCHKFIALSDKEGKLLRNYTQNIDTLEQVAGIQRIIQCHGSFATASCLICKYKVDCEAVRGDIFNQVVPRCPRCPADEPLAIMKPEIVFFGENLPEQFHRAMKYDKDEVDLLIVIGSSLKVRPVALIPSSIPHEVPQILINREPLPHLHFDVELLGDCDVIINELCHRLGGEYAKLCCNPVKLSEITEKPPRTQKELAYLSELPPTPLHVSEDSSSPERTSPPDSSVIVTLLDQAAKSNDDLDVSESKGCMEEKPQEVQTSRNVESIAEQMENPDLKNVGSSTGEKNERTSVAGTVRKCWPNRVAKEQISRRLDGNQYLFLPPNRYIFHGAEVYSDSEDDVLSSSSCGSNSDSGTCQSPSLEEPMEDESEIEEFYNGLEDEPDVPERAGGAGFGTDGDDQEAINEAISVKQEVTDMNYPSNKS
Procedure, shortened: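 Fluorogenic deacetylation screen: 1 μM SIRT1 with 750 μM NAD⁺ and 31.25 μM ac-RHKK_ac-AMC in Tris buffer (25 mM Tris, 137 mM NaCl, 2.7 mM KCl, 1 mM MgCl₂, pH 8.0). Compounds at 50 μM from DMSO stocks; DMSO alone as blank. Trypsin then releases AMC from deacetylated peptide; fluorescence read at 340/490 nm.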

[2] = biological target: T1, NAD-dependent protein deacetylase sirtuin-1 (Homo sapiens); assay: Activation of N-terminal His6-tagged SIRT1 (156 to 664 amino acid residues) (unknown origin) expressed in Escherichia coli BL21(DE3) using ac-RHKKac-NH2 as substrate after 45 mins by HPLC analysis
[3] = system: T2, NAD-dependent protein deacetylase sirtuin-1 (Homo sapiens), Q96EB6 [R446A]; assay: Activation of SIRT1 R446A mutant (unknown origin) at 50 uM relative to control
T2 sequence (whole entry): T1 sequence (whole entry) with R446A
Procedure, shortened: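 SIRT1 R446A mutant made by site-directed mutagenesis, expressed in E. coli and purified on Ni-NTA. Fluorescent deacetylation assay used 1 μM enzyme, 750 μM NAD⁺, 31.25 μM ac-RHKK_ac-AMC and 50 μM compound versus DMSO, in Tris buffer pH 8.0. Trypsin released AMC from deacetylated peptide, read at ex 340/em 490 nm.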

[4] = biological target: T1, NAD-dependent protein deacetylase sirtuin-1 (Homo sapiens); assay: Activation of SIRT1 in human MCF7 cells assessed as reduction in doxorubicin-induced acetyl-p53 level at >100 uM after 6 hrs by Western blotting analysis; format: cell-based
Procedure, shortened: (§1)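 MCF-7 cells were seeded at 1 × 10⁵ in DMEM with 10% fetal calf serum and grown 24 h at 37 °C, 5% CO₂. They then got gradient compound concentrations with 0.1 μM trichostatin and 5 μM doxorubicin for 6 h, then lysis. 50 μg protein was run on a 9% gel and blotted with polyclonal anti-acetyl-p53 (Lys382) at 4 °C overnight, with HRP anti-rabbit detection.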

[5] = biological target: T1, NAD-dependent protein deacetylase sirtuin-1 (Homo sapiens); assay: Activation of SIRT1 in human MCF7 cells assessed as reduction in doxorubicin-induced acetyl-p53 level at <100 uM after 6 hrs by Western blotting analysis; format: cell-based; procedure, shortened: as §1
[6] = biological target: T3, NAD-dependent protein deacetylase sirtuin-2 (Homo sapiens, UniProt Q8IXJ6); assay: Activation of at N-terminal GST-tagged SIRT2 (34 to 356 amino acid residues) (unknown origin) expressed in Escherichia coli BL21(DE3) using ac-RHKKac-AMC as substrate after 45 mins by fluorometric analysis
T3 sequence (Q8IXJ6 whole entry): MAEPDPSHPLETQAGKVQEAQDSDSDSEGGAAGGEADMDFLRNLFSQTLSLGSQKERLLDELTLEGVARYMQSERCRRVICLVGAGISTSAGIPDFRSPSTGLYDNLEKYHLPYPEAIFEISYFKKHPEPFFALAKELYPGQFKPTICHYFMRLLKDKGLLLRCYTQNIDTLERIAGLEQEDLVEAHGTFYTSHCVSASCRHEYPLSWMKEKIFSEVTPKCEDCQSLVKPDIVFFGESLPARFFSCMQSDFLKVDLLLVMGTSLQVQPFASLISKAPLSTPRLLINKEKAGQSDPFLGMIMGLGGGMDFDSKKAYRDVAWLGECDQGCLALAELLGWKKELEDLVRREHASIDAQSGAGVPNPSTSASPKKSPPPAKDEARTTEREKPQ
Procedure, shortened: (§2)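 Fluorescent deacetylation assay in 25 mM Tris, 137 mM NaCl, 2.7 mM KCl, 1 mM MgCl₂, pH 8.0, with 750 μM NAD⁺ and 31.25 μM ac-RHKK_ac-AMC. Enzyme was 3.6 μM SIRT3 or 4.2 μM GST-SIRT2, set to match SIRT1 activity. Trypsin released AMC from the deacetylated peptide, read at ex 340 / em 490 nm. Compounds were added from DMSO (DMSO as blank): single point at 50 μM, or 3-fold DMSO dilution series. EC1.5 (concentration giving 50% activity increase) and maximum activation were fitted to a dose–response function.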

[7] = biological target: T4, NAD-dependent protein deacetylase sirtuin-2 (Homo sapiens) (UniProt Q8IXJ6); assay: Activation of at N-terminal GST-tagged SIRT2 (34 to 356 amino acid residues) (unknown origin) expressed in Escherichia coli BL21(DE3) using ac-RHKKac-AMC as substrate at 50 uM after 45 mins by fluorometric analysis relative to control; procedure, shortened: as §2
T4 sequence (whole entry): T3 sequence (Q8IXJ6 whole entry)

[8] = biological target: T5, NAD-dependent protein deacetylase sirtuin-3, mitochondrial (Homo sapiens) (UniProt Q9NTG7); assay: Activation of N-terminal His6-tagged SIRT3 (118 to 399 amino acid residues) (unknown origin) expressed in Escherichia coli BL21(DE3) using ac-RHKKac-AMC as substrate at 50 uM after 45 mins by fluorometric analysis relative to control; procedure, shortened: as §2
T5 sequence (whole entry): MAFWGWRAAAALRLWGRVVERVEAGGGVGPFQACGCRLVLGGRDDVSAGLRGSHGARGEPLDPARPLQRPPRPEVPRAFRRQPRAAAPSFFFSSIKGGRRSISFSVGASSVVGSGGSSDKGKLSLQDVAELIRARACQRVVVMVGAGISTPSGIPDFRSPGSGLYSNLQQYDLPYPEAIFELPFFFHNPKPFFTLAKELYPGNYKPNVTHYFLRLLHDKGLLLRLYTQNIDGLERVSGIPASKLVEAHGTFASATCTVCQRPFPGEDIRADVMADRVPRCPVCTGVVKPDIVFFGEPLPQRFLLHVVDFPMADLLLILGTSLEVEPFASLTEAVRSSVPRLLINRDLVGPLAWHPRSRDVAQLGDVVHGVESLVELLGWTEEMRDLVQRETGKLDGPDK

[9] = biological target: T6, NAD-dependent protein deacetylase sirtuin-1 (Homo sapiens, UniProt Q96EB6); assay: Activation of N-terminal His6-tagged SIRT1 (156 to 664 amino acid residues) (unknown origin) expressed in Escherichia coli BL21(DE3) using ac-RHKKac-AMC as substrate after 45 mins by fluorometric analysis
T6 sequence (Q96EB6 whole entry): T1 sequence (whole entry)

[10] = biological target: T7, NAD-dependent protein deacetylase sirtuin-3, mitochondrial (Homo sapiens, UniProt Q9NTG7); assay: Activation of N-terminal His6-tagged SIRT3 (118 to 399 amino acid residues) (unknown origin) expressed in Escherichia coli BL21(DE3) using ac-RHKKac-AMC as substrate after 45 mins by fluorometric analysis; procedure, shortened: as §2
T7 sequence (Q9NTG7 whole entry): T5 sequence (whole entry)

SMILES	max activation [1]	Activity [2]	max activation [3]	Activity [4]	Activity [5]	EC50 [6]	max activation [7]	max activation [8]	EC50 [9]	EC50 [10]
Oc1ccc(/C=C/c2cc(O)cc(O)c2)cc1	802%	inactive	239%	Active	inactive	–	–	–	–	–
O=C(N/N=C/c1cc(Br)c(O)c(Br)c1O)c1ccc2cc(-c3ccccc3)ccc2c1	194%	–	–	–	–	11.6 µM	257%	199%	1.8 µM	28.6 µM
